Screening results (PubChem)
HUVEC inhibit: blocks proliferation of human endothelial cells. HUVEC proliferation, CellTiter-Glo luminescence, 72 h; stronger effect = lower value. viability, % at 10 µM (by protocol). 1.1% of 86,000 active. AID 648;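 active means viability at or below 30%; inactive means viability above 30%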
H69AR growth 86K: blocks growth of human H69AR lung tumor cells; AID 598; viability, % at 10 µM; 6% of 85,000 active; H69AR lung tumor viability, ATP luminescence, 72 h; stronger effect = lower value;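 active means viability at or below 40%; inactive means viability above 40%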;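 further: multidrug resistant small cell line overexpressing MRP-1 efflux transporter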
Fibroblast inh: blocks proliferation of human lung fibroblasts; LL 47 human lung fibroblast viability, ATP luminescence; stronger effect = lower value; 1.1% of 85,000 active; viability, % at 10 µM;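 active means viability at or below 50% in the single dose screen; inactive means viability above 50%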;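 further: compound exposure lasted 72 h before the ATP readout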
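Material: human LL 47 lung fibroblast cells; quantity: 1,150 cells/well; medium: IMEM plus 15% FBS; doses: 0.1% DMSO in all compound wells; timing: overnight attachment after seeding, then 72 h compound exposure at 37 °C; detection: CellTiter-Glo luminescence; measure: % viability of median cell-only signal; controls: cell-only wells, no compound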
HCT116 PTEN-null: PTEN-deleted cell growth suppression; HCT116 PTEN-null viability, CellTiter-Glo, 60 h; stronger effect = lower value; viability, % at 10 µM; 1.2% of 140,000 active; AID 827;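 active means viability at or below a set limit, 4 SD under the median of all tested compounds, cut at about 3.7% in these data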;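 further: PTEN knockout HCT116 line with beta catenin targeted HCT116 as companion control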
HCT116 bCat-KO: beta-catenin-lacking colon tumor cell growth suppression. 1.5% of 140,000 active. viability, % at 10 µM. HCT116 beta-catenin knockout viability, CellTiter-Glo, 60 h; stronger effect = lower value;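 active means viability at or under a set limit, the compound median less 4 SD, cut at about 6% in these data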
Of the large screens only hits and unclear results are named; the others gave an inactive call. Many of the other results were omitted from the sample, so hits are more common in it than they were.

COc1cc(NC(=O)CSc2nc3ccccc3n2-c2ccccc2)c(C)cc1[N+](=O)[O-]	none (no result: HUVEC inhibit, H69AR growth 86K, Fibroblast inh)
Oc1ccccc1CN1CCC(C(O)(c2ccccc2)c2ccccc2)CC1	none (no result: HUVEC inhibit, H69AR growth 86K, Fibroblast inh)
O=C(CN1C(=O)CCC1=O)Nc1ccc(Br)cc1	H69AR growth 86K 40
C=CCOc1c(Br)cc(CNc2ccc(NC(=O)C(C)C)c(OC)c2)cc1OCC	none (no result: HUVEC inhibit, H69AR growth 86K, Fibroblast inh)
COC(=O)c1ccc2nc(C)c(C)nc2c1	none (no result: HUVEC inhibit, H69AR growth 86K, Fibroblast inh)
N#C/C(=C\c1ccc(-c2cccc(Cl)c2)o1)C(=O)Nc1cccc2cccnc12	H69AR growth 86K 15
O=C(NCc1ccccc1)c1ccc(S(=O)(=O)N2CCCc3ccccc32)cc1	none
CC1CCCCC1NC(=O)c1ccc2c(c1)[nH]c(=O)n2C1CCCC1 (stereo not drawn)	H69AR growth 86K 20.7
CCOc1cc(N2CCOCC2)c(OCC)cc1NC(=O)COC(=O)c1ccccc1C	none (no result: HUVEC inhibit, H69AR growth 86K, Fibroblast inh)
COc1ccc(-c2nnnn2-c2ccccc2OC)cc1	H69AR growth 86K 22
Cc1ccc(C(c2nnnn2CC2CCCO2)N2CCN(c3cccc(C)c3C)CC2)cc1 (stereo not drawn)	none
O=c1c2ccccc2nc(SCc2nc3ccccc3s2)n1Cc1ccco1	H69AR growth 86K 32.7
CC1(C)Cc2nc3sc4c(SCC(=O)NCc5ccccc5)ncnc4c3cc2CO1	H69AR growth 86K 0.7 (no result: HCT116 PTEN-null)
COc1ccc(-c2c(C)nn(-c3ccccc3)c2N)cc1OC	none
O=C(CN1CCN(S(=O)(=O)c2ccc(Br)cc2)CC1)Nc1ccc(F)cc1	H69AR growth 86K 1.6
COc1ccc(NC(=O)CCNS(=O)(=O)c2ccc3c(c2)c(=O)n(C)c(=O)n3C)c(OC)c1	none
Fc1cccc2sc(Nc3nnc(-c4ccccc4)o3)nc12	HUVEC inhibit 6.8
CCC(C)Nc1nc(-c2cccc(OC)c2O)nc2ccccc12 (stereo not drawn)	H69AR growth 86K 4.9, HCT116 PTEN-null 2.1, HCT116 bCat-KO 2.5
COc1ccc(C2C(=O)N(C3CCCCC3)CC(=O)N2C2CCCC2)cc1 (stereo not drawn)	none
CCCOP(=O)(OCCC)c1c([N+](=O)[O-])cc(C(F)(F)F)cc1[N+](=O)[O-]	HUVEC inhibit 11.5, H69AR growth 86K 39.0, Fibroblast inh 18.6
O=C(c1ccc(N2C(=O)C3C4c5ccccc5C(c5ccccc54)C3C2=O)cc1)N1CCOCC1 (stereo not drawn)	none (no result: HUVEC inhibit, H69AR growth 86K, Fibroblast inh)
CCCC(=O)NC(c1ccc2c(c1)OCO2)c1cc(Cl)c2cccnc2c1O (stereo not drawn)	HCT116 bCat-KO 4.1 (no result: HUVEC inhibit, H69AR growth 86K, Fibroblast inh)
CCN1/C(=C2\C(=O)N(C)C(=S)N2C)C=Cc2cc(C)ccc21	none (no result: HUVEC inhibit, H69AR growth 86K, Fibroblast inh)
COc1ccc(C(=O)Oc2c(CN3CCOCC3)cc(Cl)c3cccnc23)cc1	H69AR growth 86K 2.4, Fibroblast inh 47, HCT116 PTEN-null 3.1, HCT116 bCat-KO 4.9
CCCOc1ccc(C2/C(=C(\O)c3c(C)[nH]c(C(=O)OC)c3C)C(=O)C(=O)N2CCN(C)C)cc1 (stereo not drawn)	none
Cc1ccccc1NC(=O)c1c(O)c2cccc3c2n(c1=O)CCC3	H69AR growth 86K 31 (no result: HCT116 PTEN-null, HCT116 bCat-KO)
Cn1c(NC(=O)c2ccco2)cc(=O)n(C)c1=O	H69AR growth 86K 24
CCN(CC)c1ccc(/C=N/NC(=O)Cc2cccs2)c(O)c1	HCT116 bCat-KO 5.2 (no result: HUVEC inhibit, H69AR growth 86K, Fibroblast inh)
CC(=O)Nc1ccccc1/C=C/c1ccc2c(C)cc(C)c(O)c2n1	HCT116 PTEN-null 3.3 (no result: HUVEC inhibit, H69AR growth 86K, Fibroblast inh)
CCCCC1(O)CC(C(F)(F)F)=NN1C(=O)COc1ccccc1 (stereo not drawn)	none
COC(=O)c1cn(NC(=O)c2cc(OC)cc(OC)c2)c(=O)c2ccccc12	none
CCOc1ccc(NC(=O)CCn2c(=O)[nH]c3ccsc3c2=O)cc1	none (no result: HUVEC inhibit, H69AR growth 86K, Fibroblast inh)
FC(F)(F)c1nnc(-c2ccccc2)nc1Sc1ccccc1	HCT116 PTEN-null 1.3, HCT116 bCat-KO 1.6 (no result: HUVEC inhibit, H69AR growth 86K, Fibroblast inh)
O=C(NCc1ccco1)c1nn2c(C(F)(F)F)cc(-c3cccs3)nc2c1Br	H69AR growth 86K 32
O=C(NCc1nnc(SCc2ccc(F)cc2)n1-c1ccc(F)cc1)C12CC3CC(CC(C3)C1)C2	none (no result: HUVEC inhibit, H69AR growth 86K, Fibroblast inh)
Clc1cccc(-c2nnc3sc(-c4ccc5c(c4)OCO5)nn23)c1	none (no result: H69AR growth 86K, HCT116 PTEN-null, HCT116 bCat-KO)
CCN(CC)c1ccc(C=C(c2nnnn2-c2ccc(C)cc2)c2nnnn2-c2ccc(C)cc2)cc1	none (no result: HUVEC inhibit, H69AR growth 86K, Fibroblast inh)
FC(F)(F)c1cccc(Sc2nc(-c3ccccc3)nnc2C(F)(F)F)c1	HCT116 bCat-KO 5.3 (no result: HUVEC inhibit, H69AR growth 86K, Fibroblast inh)
CCOC(=O)Nc1ccc2c(c1)N(C(=O)N1CCN(C)CC1)c1ccccc1S2	none
Cc1ccccc1OCCCCCNCCO	none (no result: HUVEC inhibit, H69AR growth 86K, Fibroblast inh)
CCc1ccc(NC(=O)COC(=O)CCc2nc3cc(S(=O)(=O)N(CC)CC)ccc3n2C)cc1	none (no result: HUVEC inhibit, H69AR growth 86K, Fibroblast inh)
CCC(=O)Nc1ccc(C(=O)NNC(=O)Cc2ccccc2)cc1	none (no result: HUVEC inhibit, H69AR growth 86K, Fibroblast inh)
CCCN1C(=O)C(O)(CC(=O)c2ccc3c(c2)OCCO3)c2ccccc21 (stereo not drawn)	H69AR growth 86K 17
Cc1ccc(NC(=O)C2=C(O)CCn3c2nc2ccccc23)cc1	H69AR growth 86K 26
O=C(N=Nc1c(O)n(Cc2ccccc2)c2ccccc12)c1ccc(O)cc1	none (no result: HUVEC inhibit, H69AR growth 86K, Fibroblast inh)
CC1(c2ccc(OC(F)F)cc2)NC(=O)N(/N=C/c2c(O)ccc3ccccc23)C1=O (stereo not drawn)	none (no result: HUVEC inhibit, H69AR growth 86K, Fibroblast inh)
CCN(CC)S(=O)(=O)c1ccc(NC(=O)C2CCCN(C(=O)c3ccc(Cl)cc3)C2)cc1 (stereo not drawn)	none (no result: HUVEC inhibit, H69AR growth 86K, Fibroblast inh)
O=C(N/N=C\c1cc(Br)cs1)C1COc2ccccc2O1 (stereo not drawn)	H69AR growth 86K 27
CC(=O)OCC(=O)Nc1ccc(C(C)=O)cc1	H69AR growth 86K 39
